Experimental data published in ChEMBL document CHEMBL1138033, “S-alkylated homocysteine derivatives: new inhibitors of human betaine-homocysteine S-methyltransferase” (J Med Chem, 2006).

Experiments:
[1] = target: T1, Betaine--homocysteine S-methyltransferase 1 (Homo sapiens) (UniProt Q93088); assay: Inhibition of human BHMT at 20 uM
T1 sequence (whole entry): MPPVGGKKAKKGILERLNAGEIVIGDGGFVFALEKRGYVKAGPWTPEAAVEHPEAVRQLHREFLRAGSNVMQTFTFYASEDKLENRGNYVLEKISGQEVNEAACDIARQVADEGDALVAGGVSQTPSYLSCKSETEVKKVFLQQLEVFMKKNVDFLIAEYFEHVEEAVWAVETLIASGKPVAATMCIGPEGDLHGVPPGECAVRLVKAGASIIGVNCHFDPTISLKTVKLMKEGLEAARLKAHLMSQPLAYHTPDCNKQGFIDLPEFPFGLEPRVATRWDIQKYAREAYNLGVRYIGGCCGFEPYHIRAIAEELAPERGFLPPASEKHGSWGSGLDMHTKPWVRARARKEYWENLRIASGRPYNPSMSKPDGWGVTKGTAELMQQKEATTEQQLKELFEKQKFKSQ
How it was run: (§1)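 Recombinant human BHMT (0.2 µM) premixed with inhibitor, then 100 µM D,L-homocysteine and 250 µM N-methyl-¹⁴C-betaine (0.05 µCi) added; 50 mM K-phosphate pH 7.5, 10 mM β-mercaptoethanol, 37°C for 30 min. Radiolabel incorporation read against enzyme-free blanks; triplicates, percent relative to no-inhibitor control.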

[2] = target: T1, Betaine--homocysteine S-methyltransferase 1 (Homo sapiens); assay: Inhibition of human BHMT at 1 uM; how it was run: as §1
[3] = target: T2, Betaine--homocysteine S-methyltransferase 1 (Homo sapiens, UniProt Q93088); assay: Inhibition of human BHMT
T2 sequence (Q93088 whole entry): T1 sequence (whole entry)
How it was run: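 Recombinant human BHMT (0.2 µM) mixed with inhibitor at ten concentrations, then 1 mM D,L-homocysteine and 2 mM betaine (¹⁴C-methyl labelled, 0.15 µCi) added in 50 mM K-phosphate pH 7.5 with 10 mM β-mercaptoethanol; 30 min at 37°C. Enzyme-free blanks subtracted. IC50 by nonlinear regression; points in duplicate, three independent assays.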

SMILES	inhibition [1]	inhibition [2]	IC50 [3]
NC(CCSCC(N)C(=O)O)C(=O)O (stereo not given)	18.8%	–	–
NC(CCSSCCC(N)C(=O)O)C(=O)O (stereo not given)	0%	–	–
NC(CC[S+]([O-])CC(N)C(=O)O)C(=O)O (stereo not given)	9.5%	–	–
N[C@@H](CSCCCCC(=O)O)C(=O)O	0%	–	–
NC(CCSCCCCCC(=O)O)C(=O)O (racemic)	100%	99.9%	0.2 µM
NC(CC[S+]([O-])CCCCC(=O)O)C(=O)O (racemic)	97.3%	67.8%	5 µM
NC(CCSCCCCP(=O)(O)O)C(=O)O (racemic)	97.8%	74%	5.7 µM
NC(CCSCCSCC(=O)O)C(=O)O (racemic)	100%	96.8%	0.096 µM
NC(CCSc1ccc(C(=O)O)cc1)C(=O)O (racemic)	98.6%	84.8%	7 µM
C=CCSCCC(N)C(=O)O (racemic)	0%	–	–
COC(=O)C(N)CCSCC(=O)NCP(=O)(O)O (racemic)	0%	–	–
CSCSCCC(N)C(=O)O (racemic)	20.5%	–	–
NC(CCS(=O)(=O)CCCCC(=O)O)C(=O)O (racemic)	28.8%	–	–
NC(CCSCC(=O)NCP(=O)(O)O)C(=O)O (racemic)	8.8%	–	–
NC(CCSCCCC(=O)O)C(=O)O (racemic)	20.1%	–	–
NC(CCSCCCCC(=O)O)C(=O)O (racemic)	100%	98.3%	–
NC(CCSCCOCP(=O)(O)O)C(=O)O (racemic)	25.5%	–	–
NC(CCSCC[S+]([O-])CC(=O)O)C(=O)O (racemic)	89.8%	55.3%	–
NC(CCSCc1ccc(CC(=O)O)cc1)C(=O)O (racemic)	10.1%	–	–
NC(CCSSCCC(=O)O)C(=O)O (racemic)	30%	0%	–
NC(CCSc1cccc(C(=O)O)c1)C(=O)O (racemic)	12.8%	–	–
NC(CCSc1ccccc1C(=O)O)C(=O)O (racemic)	42.5%	–	–
